Assay outcomes as filed in PubChem.
Hits are enriched below; roughly 4.1% of the tested compounds scored in any of these assays.
TbMetRS inhib: blocks T. brucei methionyl-tRNA synthetase activity; purified T. brucei MetRS, ATP depletion, Kinase-Glo luminescence; inhibition, % at 11.9 µM; actives 0.4% (n = 360,000); AID 624268;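 active = inhibition above a per-plate cutoff of the control wells' mean inhibition plus 3 SD, cut at about 5.5% in these data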;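 also: 0% = DMSO wells median and 100% = median of wells with control inhibitor compound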
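Material – parasite MetRS enzyme · Medium – HEPES-MgCl2-KCl buffer plus DTT, spermine, BSA, pyrophosphatase · Reagent – ATP, methionine and E. coli bulk tRNA substrates · Times – 15 min enzyme-compound preincubation, 2 h reaction, 10 min detection, 25 °C · Measured by – luminescence of leftover ATP · Evaluation – percent inhibition relative to median high and low control wells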
Efflux pump inh: blocks antifungal efflux pumps in multiplex yeast assay. S. cerevisiae Candida pump triplex, Nile Red efflux. inhibition, % at 10 µM. actives 0.44% (n = 330,000);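 active = plate passing quality check with inhibition over a set limit, or well fluorescence over plate mean plus 4 SD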;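 also: Nile Red retained in pooled yeast measured as flow cytometry median fluorescence; 0% = buffer negative control and 100% = Enniatin B positive control; higher means more Nile Red kept so more efflux inhibition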
AHR act: human AHR activation; AHR-responsive luciferase reporter cells, luminescence; activation, % at 5 µM; actives 2.5% (n = 320,000); AID 2796; in the data active = activation above about 47%;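 also: 0% = vehicle wells and 100% = reference agonist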
Target sequence (P35869 whole entry, looked up): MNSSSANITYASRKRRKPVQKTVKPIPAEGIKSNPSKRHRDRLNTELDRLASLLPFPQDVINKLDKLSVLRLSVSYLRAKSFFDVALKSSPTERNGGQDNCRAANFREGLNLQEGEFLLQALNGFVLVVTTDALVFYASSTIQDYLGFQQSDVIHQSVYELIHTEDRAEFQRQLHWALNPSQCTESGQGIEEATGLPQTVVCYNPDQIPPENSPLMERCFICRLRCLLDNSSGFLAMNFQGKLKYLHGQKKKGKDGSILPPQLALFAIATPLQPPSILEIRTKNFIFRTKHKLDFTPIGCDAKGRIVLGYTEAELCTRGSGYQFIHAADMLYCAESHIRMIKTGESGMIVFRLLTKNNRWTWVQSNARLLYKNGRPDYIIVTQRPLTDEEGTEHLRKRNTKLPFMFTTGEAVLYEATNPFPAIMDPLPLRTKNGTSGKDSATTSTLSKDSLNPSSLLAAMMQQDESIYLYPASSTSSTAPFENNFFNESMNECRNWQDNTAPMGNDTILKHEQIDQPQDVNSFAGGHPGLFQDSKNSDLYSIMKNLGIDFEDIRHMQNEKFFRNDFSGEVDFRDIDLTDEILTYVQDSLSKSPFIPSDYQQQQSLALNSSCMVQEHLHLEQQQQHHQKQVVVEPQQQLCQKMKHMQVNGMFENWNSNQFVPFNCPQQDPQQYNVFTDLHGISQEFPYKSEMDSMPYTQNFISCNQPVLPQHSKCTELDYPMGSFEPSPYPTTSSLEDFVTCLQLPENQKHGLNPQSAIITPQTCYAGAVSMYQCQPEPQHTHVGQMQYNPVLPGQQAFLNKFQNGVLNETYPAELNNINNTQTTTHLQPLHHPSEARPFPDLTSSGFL
TAG inh: triacylglycerol accumulation inhibition; inhibition, % at 12.5 µM; actives 0.66% (n = 230,000); H9c2 cells, Nile Red lipid (TAG) fluorescence; cells loaded with 200 µM oleic acid;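 active = pattern-corrected inhibition of lipid staining of at least 50% with the nuclear-stain viability signal not falling by more than 50%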;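 also: 0% = DMSO wells and 100% = triacsin C control wells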
SMARCA2 act: increases SMARCA2 function in MMTV reporter cells | AID 652017 | MG213 cells, MMTV-luciferase reporter, dexamethasone, overnight | actives 1% (n = 370,000) | activation, % at 9.1 µM; in the data active = activation above about 7.8%;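 also: 0% = vehicle wells and 100% = reference activator wells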
SMARCA2 act conf: confirmation of SMARCA2 (BRM) function activators; shares compounds with SMARCA2 act; MG213 cells, MMTV-luciferase with dexamethasone, luminescence, overnight; MG213 cells expressing E1A, Rb sequestered; DMSO wells 0%, reference activator 100%; activation, % at 9.1 µM; actives 30% (n = 3,500); AID 652260;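 active = activation above its plate's cutoff, the mean activation of tested wells plus 3 SD, cut at about 7.9% in these data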
GAL4-VP16 Luc: GAL4-VP16 reporter activation counter-screen; actives 41% (n = 3,500); AID 686939; shares compounds with SMARCA2 act; HEK293 GAL4-VP16 pG5luc reporter, luciferase luminescence; scaled: DMSO wells 0%, SAHA wells 100%; activation, % at 9.1 µM;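 active = activation above the solvent-only control well mean plus 3 SD, averaged across control plates, cut at about 5.2% in these data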
* marks the source's active call; other numbers are inactive results; x = not tested or not shown.

SMILES | TbMetRS inhib | Efflux pump inh | AHR act | TAG inh | SMARCA2 act | SMARCA2 act conf | GAL4-VP16 Luc
O=C(CN1C(=O)COc2ccccc21)NCCCN1CCN(c2ccccc2F)CC1 | -1 | 0 | 0 | x | -1 | x | x
O=C(O)c1ccc(/C=C2/SC(=S)N(Cc3ccccc3)C2=O)cc1 | -1 | 0 | x | x | -3 | x | x
Cn1c(=O)c2cc(S(=O)(=O)NC(C(=O)NCc3cccnc3)c3ccccc3)ccc2n(C)c1=O (stereo not drawn) | 0 | 0 | -1 | 14 | 5 | x | x
O=C(NC1=NC2(C=C3CCCCC3n3c(=O)n(-c4ccccc4)c(=O)n32)CN1CC1CC1)c1ccccc1 (stereo not drawn) | x | x | x | x | -2 | x | x
O=C(Nc1nc2ccsc2c(=O)s1)c1ccco1 | 0 | 0 | -1 | 10 | 13* | 10.0* | 6.4*
NC(=O)C1CCCN(Cc2ccc(Cl)cc2)C1 (stereo not drawn) | 0 | 0 | -1 | x | 8.3* | 6 | -1
COc1ccc(OCC(=O)NC2CCCCCCC2)cc1 | 1 | 0 | 4 | x | -2 | x | x
O=C(CN(CCc1ccccc1)S(=O)(=O)c1cccs1)N1CCOCC1 | x | x | x | x | -2 | x | x
COC(=O)c1ccc(C(=O)OC)c(NC(=S)N2CCN(c3cccc(Cl)c3)CC2)c1 | 0 | 0 | -1 | x | 11* | -6 | -1
COc1cc2c(c(OC)c1OC)[C@@]1(c3ccccc3)CCCC[C@H]1[C@@H]2NC(=O)C(F)(F)F | x | x | x | x | 3 | x | x
O=C(Cc1ccccc1)NCC1COc2ccccc2O1 (stereo not drawn) | -1 | 0 | 4 | x | -3 | x | x
COc1ccc(NC(=O)c2cc(F)cc(F)c2)cc1Cl | 0 | 0 | 3 | x | 9.0* | 1 | 3
CC1(C)CC(=O)CC2(C1)NCC(c1ccccc1)c1c2[nH]c2ccccc12 (stereo not drawn) | -1 | 0 | 8 | -8 | 8.7* | -2 | 1
CC(C)n1nnnc1C1c2ccccc2C(=O)N1CCc1ccccc1F (stereo not drawn) | -1 | x | x | x | 8.8* | 5 | 7.4*
COc1ccc(NC(=O)O/N=C/c2ccccc2Cl)cc1 | 1 | 0 | 2 | 11 | 10* | 4 | 3
COC(=O)c1ccc(NC(=S)Nc2ccccc2)cc1 | 0 | 0 | 8 | x | 2 | x | x
c1ccc(-c2cc(NCCN3CCCCC3)c3ccccc3n2)cc1 | -1 | 0 | 13 | x | 25* | 78* | 0
O=C(CSc1ccc(-c2cccs2)nn1)N1CCCCCC1 | 1 | 0 | 20 | x | 13* | 5 | 5.7*
O=C(N/N=C1\CCc2ccccc21)c1ccccc1O | -1 | 0 | 3 | -10 | 10.0* | 5 | 7.4*
CCOc1ccc(OCCN2CCCCC2)cc1 | 0 | 0 | 2 | x | 0 | x | x
COc1ccc(CNS(=O)(=O)c2cc(Br)ccc2Br)c(OC)c1 | x | x | x | x | 0 | x | x
O=C(CCCSc1nc2ccccc2[nH]1)Nc1ccccc1 | 1 | 0 | 2 | x | 4 | x | x
O=C(Nn1c(O)c(C=C2N=c3ccccc3=N2)sc1=S)c1ccccc1 | 5 | 0 | 19 | x | 1 | x | x
Cc1ccc(/C=c2\sc3nc(-c4cccnc4)nn3c2=O)cc1 | 0 | 0 | -1 | x | -1 | x | x
COc1cc(O)c2c(=O)c(-c3ccc(O[C@@H]4O[C@H](CO)[C@@H](O)[C@H](O)[C@H]4O)cc3)coc2c1 | -2 | 0 | x | x | 8.8* | 13* | 9.1*
SMILES | TbMetRS inhib | Efflux pump inh | AHR act | TAG inh | SMARCA2 act | SMARCA2 act conf | GAL4-VP16 Luc
Nc1ccn([C@@H]2O[C@H](C(=O)NCC(=O)N3CCOCC3)[C@@H](O)[C@H]2O)c(=O)n1 | x | x | x | x | 2 | x | x
O=C(COc1ccccc1Cl)NCCc1ccc2c(c1)OCCO2 | -1 | 0 | 3 | x | 11* | 4 | 1
COc1ccc(Cn2ccc3ccc(-c4ccc5ccn(Cc6ccccc6)c5c4)cc32)cc1 | x | x | x | x | -2 | x | x
Cc1ccsc1/C=N/NC(=O)c1sccc1C | -1 | 0 | 48* | 4 | 11* | 12* | 11*
CCC(=O)C1CCCN(C(=O)CCc2nnc(C3(c4ccc(Cl)cc4)CCC3)o2)C1 (stereo not drawn) | 0 | 0 | 14 | 2 | 8.8* | 4 | 5.2*
CCOC(=O)C1=C(C)N=c2sc(=Cc3ccc(OCC(=O)O)cc3)c(=O)n2C1c1ccc(Cl)cc1 (stereo not drawn) | 0 | x | x | 5 | -2 | x | x
COC(=O)c1ccc(NC(=S)NC2c3ccccc3CC2O)cc1 (stereo not drawn) | -1 | 0 | 5 | x | 8.3* | 4 | 0
COc1ccc(Cn2ccc3ccc(-c4ccc5ccn(C(=O)C6CCC6)c5c4)cc32)cc1 | x | x | x | x | 0 | x | x
O=C(C1CCCN1S(=O)(=O)c1ccccc1[N+](=O)[O-])N1CCc2ccccc2C1 (stereo not drawn) | x | x | x | x | -2 | x | x
Cc1ccc(-c2nnc(NC(=O)c3ccco3)s2)cc1 | 0 | 0 | -1 | x | 9.2* | 13* | 12*
Cc1ccc(/C=C/c2nc3ccccc3c(=O)[nH]2)cc1 | 0 | 0 | 9 | 9 | 8.7* | 9.6* | 5.8*
O=c1ccc(/C=C/c2ccccc2)nn1Cc1ccccc1 | 0 | 0 | 8 | 1 | -2 | x | x
CCCCCCCCN1C(=O)[C@@H](CC(=O)NCc2ccccc2)C[C@@]2(C(=O)OC)C1=C[C@H](C(C)C)O[C@@H]2C1CC1 | x | x | x | x | -1 | x | x
Cc1cc(NC(=O)c2ccco2)sc1C | 0 | 0 | 4 | -14 | 9.1* | 12* | 11*
Cn1c(=O)c2cc(S(=O)(=O)NC(C(=O)Nc3cccnc3)c3ccccc3)ccc2n(C)c1=O (stereo not drawn) | 0 | 0 | -3 | -1 | 10* | 0 | -2
O=C(Nn1c(O)c(C=C2N=c3ccccc3=N2)sc1=S)c1cccc(Cl)c1 | 2 | 0 | 15 | x | -1 | x | x
O=C(OC12CCCN(C1)/C(=C/c1cccnc1)C2)c1ccccc1 (stereo not drawn) | x | x | x | x | -6 | x | x
CCc1cccc(CC)c1NC(=O)CN1C2CCCC1CC(NC(=O)Nc1cccc(OC)c1)C2 (stereo not drawn) | -1 | 0 | 3 | 5 | 11* | -1 | 1
COC(=O)c1cc2ccsc2n1Cc1nc(-c2cccc(Cl)c2)oc1C | 0 | 0 | 3 | -6 | 12* | -6 | 0
